Test [1] has as its target T1, Transketolase (Homo sapiens, UniProt P29401).
T1 sequence (P29401 whole entry): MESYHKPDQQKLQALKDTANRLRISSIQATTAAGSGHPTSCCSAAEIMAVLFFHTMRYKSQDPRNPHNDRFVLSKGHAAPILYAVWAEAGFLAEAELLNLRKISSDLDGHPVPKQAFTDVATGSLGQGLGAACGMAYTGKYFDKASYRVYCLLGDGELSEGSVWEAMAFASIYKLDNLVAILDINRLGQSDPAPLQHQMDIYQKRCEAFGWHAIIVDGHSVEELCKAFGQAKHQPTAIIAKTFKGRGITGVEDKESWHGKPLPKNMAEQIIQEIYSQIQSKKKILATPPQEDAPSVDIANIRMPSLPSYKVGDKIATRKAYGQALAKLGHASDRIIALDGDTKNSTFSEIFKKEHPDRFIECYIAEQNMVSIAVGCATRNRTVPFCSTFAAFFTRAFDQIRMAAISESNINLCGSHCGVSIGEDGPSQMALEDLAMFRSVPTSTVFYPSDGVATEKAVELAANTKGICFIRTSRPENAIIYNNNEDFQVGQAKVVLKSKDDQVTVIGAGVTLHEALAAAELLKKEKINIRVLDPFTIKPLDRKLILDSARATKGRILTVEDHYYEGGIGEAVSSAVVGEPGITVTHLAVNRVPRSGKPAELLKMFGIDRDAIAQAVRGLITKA
Description: Inhibition of transketolase in human HCT116 cells. The class given is cell-based, HCT-116. In a few lines:
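Cellular TK assay in human colon cancer HCT-116 cells, run in triplicate. EC50 reported as the average, with data within 4-fold of the mean.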

Test [2] concerns the target T1, Transketolase. Description: Inhibition of apo-transketolase.
In test [3] the target is T1, Transketolase. The test can be described thus: Inhibition of apo-transketolase by coupled TPPK/Apo-TK enzymatic assay. In a few lines: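 Each compound was first checked for pyrophosphorylation by TPPK, with thiamine as the control substrate; pyrophosphorylation was scored relative to thiamine. Compounds were then tested for competition with TPP in inhibiting TK activity. Kd is the average of at least three experiments, with data within 2-fold of the mean.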

For `Cc1c(Cc2cnc(C3CC3)nc2N)csc1CCO`, the EC50 on Transketolase [1] amounted to 0.66 µM. Further, the Kd at Transketolase [2] is > 500 µM; at Transketolase [3], 0.06 µM.
As to `Cc1c(Cc2cnc(N)nc2N)csc1CCO`, at Transketolase [1], the half-maximal effective concentration (EC50) worked out at 8.5 µM. The same compound displayed a Kd at Transketolase [2] of 2.2 µM.
Regarding `Cc1c(Cc2cncnc2N)csc1CCO`, the EC50 on Transketolase [1] worked out at 52 µM. Moreover, the Kd at Transketolase [2] was > 100 µM.
`Cc1ncc(Cc2[nH]nc(CCO)c2C)c(N)n1`: at Transketolase [1], the 50% effective concentration (EC50) is 17 µM.
Consider `Cc1ncc(Cc2nn(C)c(CCO)c2C)c(N)n1`, for which it took 4.7 µM to reach a half-maximal effect at Transketolase [1] (EC50).
On to `Cc1c(Cc2cnc(C(C)C)nc2N)csc1CCO`, for which, on Transketolase [1], the EC50 was 2.6 µM. In addition, the Kd on Transketolase [2] was > 500 µM; on Transketolase [3] it was 0.064 µM.
For the compound `Cc1ncc(Cn2c(C)c(CCO)sc2=O)c(N)n1` [THIAMINE THIAZOLONE], the 50% effective concentration (EC50) at Transketolase [1] came to 2.71 µM. The compound further yielded a Kd on Transketolase [2] of 34 µM.
Compound `Cc1ncc(C[n+]2csc(CCO)c2C)c(N)n1` [THIAMINE ION] displayed an equilibrium dissociation constant (Kd) on Transketolase [2] of 6800 µM.
The compound `Cc1ncc(Cc2csc(CCO)c2C)c(N)n1` [3-DEAZATHIAMINE] yielded an EC50 on Transketolase [1] of 1.2 µM. For the same compound, the Kd on Transketolase [2] is 18 µM; on Transketolase [3], 0.012 µM.
For `Cc1ncc(Cc2c(C)c(CCO)nn2C)c(N)n1`, the EC50 on Transketolase [1] amounted to 1.1 µM. This lies in the single-digit micromolar range.
Consider `Cc1c(Cc2cnc(-c3ccccc3)nc2N)csc1CCO`, for which the EC50 at Transketolase [1] is > 10 µM. Moreover, the values for the Kd on Transketolase [2] and on Transketolase [3] were > 500 µM and 0.23 µM, respectively.
As to `CC(=O)Nc1ncc(Cc2csc(CCO)c2C)c(N)n1`, it took 6.3 µM to reach a half-maximal effect on Transketolase [1] (EC50). The Kd on Transketolase [2] was determined as 1.1 µM; on Transketolase [3] it was 0.003 µM.
The compound `Cc1ccc(Cn2c(C)c(CCO)sc2=O)c(N)n1` registered an EC50 on Transketolase [1] of 3.24 µM. Also, the Kd on Transketolase [2] was > 500 µM.
Compound `Cc1ncc(Cn2c(C)c(CCO[P@@](=O)(O)OP(=O)(O)O)sc2=O)c(N)n1` returned an equilibrium dissociation constant (Kd) on Transketolase [2] of 0.016 µM.
The compound `Cc1c(Cc2cnc(C(F)(F)F)nc2N)csc1CCO` had a concentration giving a half-maximal response (EC50) at Transketolase [1] of 25 µM. At Transketolase [3], this compound showed a Kd of 0.063 µM.
